# Experimental data taken from ChEMBL document CHEMBL1148152, “Syncarpamide, a new antiplasmodial (+)-norepinephrine derivative from Zanthoxylum syncarpum” (J Nat Prod, 2004).
# The source made the active and inactive calls. The rule behind the calls is not given here.
# Tests used:
# Cryptococcus neoformans = assay: […] activity against Cryptococcus neoformans ATCC 90113 by antimicrobial susceptibility test; format: functional, organism-based
# Method in brief: (§1)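 Modified 96-well microplate broth assay run on purified compounds, giving IC50 and MIC values, against ATCC strains C. albicans 90028, C. neoformans 90113, and S. aureus 6535 and 33591. Amphotericin B and rifampin served as positive controls, with DMSO as the negative control.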
# Staphylococcus aureus [1] = assay: Antibacterial activity against Staphylococcus aureus ATCC 6535 by antimicrobial susceptibility test; format: functional, organism-based; method in brief: as §1
# Plasmodium falciparum [2] = assay: Antiplasmodial activity against Plasmodium falciparum D6; format: functional, organism-based
# Candida albicans = assay: Antifungal activity against Candida albicans B311 ATCC 90028 by antimicrobial susceptibility test; format: functional, organism-based; method in brief: as §1
# Staphylococcus aureus [3] = assay: Antibacterial activity against Staphylococcus aureus ATCC 33591 by antimicrobial susceptibility test; format: functional, organism-based; method in brief: as §1
# Plasmodium falciparum [4] = assay: Antiplasmodial activity against Plasmodium falciparum W2; format: functional, organism-based
# Vero [5] = assay: Cytotoxicity against african green monkey Vero cells; format: cell-based; conditions: chlorocebus sabaeus
# Method in brief: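 Cytotoxicity assay with doxorubicin and 5-fluorouracil as positive controls and DMSO as the vehicle (negative) control.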
# Vero [6] = assay: Cytotoxicity against african green monkey Vero cells at 56.42 uM; format: cell-based; conditions: chlorocebus sabaeus
IC50 (Plasmodium falciparum [2]) [nM],IC50 (Plasmodium falciparum [4]) [nM],Structure (SMILES),Activity (Cryptococcus neoformans),Activity (Staphylococcus aureus [1]),Activity (Plasmodium falciparum [2]),Activity (Candida albicans),Activity (Staphylococcus aureus [3]),Activity (Plasmodium falciparum [4]),Activity (Vero [5]),Activity (Vero [6])
,,CC(C)(O)[C@@H]1Cc2cc3ccc(=O)oc3cc2O1,inactive,inactive,inactive,inactive,inactive,inactive,,
2040,3060,COc1ccc([C@@H](CNC(=O)/C=C/c2ccccc2)OC(=O)/C=C/c2ccccc2)cc1OC [SYNCARPAMIDE],,,,,,,Not Active,
1440,880,COc1c(O)ccc2c1cnc1c3cc4c(cc3ccc21)OCO4 [DECARINE],Active,Active,,,Active,,Not Active,Active
